Here are results for three compounds from ChEMBL document CHEMBL3627702, “Navigating CYP1A Induction and Arylhydrocarbon Receptor Agonism in Drug Discovery. A Case History with S1P1 Agonists” (J Med Chem, 2015).

In series [1] the target is T1, CYP1A2 (Homo sapiens, UniProt P05177).
T1 sequence (P05177 whole entry): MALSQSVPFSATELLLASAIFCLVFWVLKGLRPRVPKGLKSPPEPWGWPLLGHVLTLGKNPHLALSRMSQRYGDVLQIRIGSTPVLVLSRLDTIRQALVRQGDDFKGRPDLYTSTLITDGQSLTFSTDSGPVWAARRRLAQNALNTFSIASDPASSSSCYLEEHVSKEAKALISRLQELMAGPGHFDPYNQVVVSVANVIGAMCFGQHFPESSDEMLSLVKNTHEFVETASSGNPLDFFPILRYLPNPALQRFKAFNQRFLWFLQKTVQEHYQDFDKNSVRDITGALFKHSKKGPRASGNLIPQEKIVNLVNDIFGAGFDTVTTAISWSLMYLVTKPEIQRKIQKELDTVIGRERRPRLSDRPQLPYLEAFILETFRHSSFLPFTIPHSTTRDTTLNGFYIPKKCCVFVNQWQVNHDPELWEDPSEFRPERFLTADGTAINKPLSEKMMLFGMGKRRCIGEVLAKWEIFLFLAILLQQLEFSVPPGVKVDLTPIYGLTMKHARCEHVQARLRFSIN
The series can be described thus: Induction of CYP1A2-mediated 7-ethoxyresorufin O-deethylase activity in human hepatocytes at 5 uM after 10 mins by fluorescence assay relative to control. As to conditions: probe 7-ethoxyresorufin, read-out: FC. It is filed as ADME, cell-based, Hepatocyte. The procedure, abridged:
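Human hepatocytes were treated for 48 h (re-dosed at 24 h), washed, then incubated with 0.5 μM ethoxyresorufin in serum-free medium for 10 min at 37 °C. Resorufin fluorescence read at Ex 530/Em 590 nm. Rate in fluorescence units/min expressed as fold over solvent control.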

Series [2] concerns CYP1A2. The series can be described thus: Induction of CYP1A2 mRNA expression in human hepatocytes at 10 uM relative to control. It is filed as ADME, cell-based, Hepatocyte. As to conditions: read-out: FC.
Series [3] concerns CYP1A2. Kind of series: Induction of CYP1A2 mRNA expression in rat hepatic microsomes at 30 mg/kg, po QD for 7 days relative to control. As to conditions: read-out: FC. It is filed as ADME, organism-based, Liver. The procedure, abridged:
(§1)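 Male rats dosed orally once daily for 7 days. Hepatic mRNA measured by Taqman and expressed as fold induction versus control animals.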

Series [4] concerns CYP1A1. Kind of series: Induction of CYP1A1 mRNA expression in rat hepatic microsomes at 30 mg/kg, po QD for 7 days relative to control. It is filed as ADME, organism-based, Liver. As to conditions: read-out: FC. The procedure, abridged: as §1
Series [5] has as its system CYP1A2. The series can be described thus: Induction of CYP1A2 mRNA expression in rat hepatocytes at 10 uM by Taqman analysis relative to control. As to conditions: read-out: FC. It is filed as ADME, cell-based, Hepatocyte. (In general: Quantitative PCR measures a nucleic acid by following its amplification.)
Series [6] has as its system CYP1A1. Kind of series: Induction of CYP1A1 mRNA expression in rat hepatocytes at 10 uM by Taqman analysis relative to control. It is filed as ADME, cell-based, Hepatocyte. As to conditions: read-out: FC.
Series [7] deals with Rattus norvegicus. Kind of series: Induction of CYP1A2 gene expression in rat hepatic microsomes at 30 to 300 mg/kg, po QD for 7 days. It is filed as ADME, organism-based, Liver. As to conditions: 168 h. The essentials: (§2)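 Rats dosed orally once daily for 7 days at 30–300 mg/kg/day, depending on compound. Hepatic AhR-panel gene mRNA (Cyp1a, Nqo1, Ephx1) measured and expressed as fold induction versus control animals.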

In series [8] the test system is CYP1A1. The series can be described thus: Induction of CYP1A1 gene expression in rat hepatic microsomes at 30 to 300 mg/kg, po QD for 7 days. It is filed as ADME, organism-based, Liver. As to conditions: read-out: FC. The procedure, abridged:
(§3)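 Rats received oral doses daily for 7 days: 30 and 100 mg/kg, or 30, 100 and 300 mg/kg, depending on compound. Hepatic CYP1A1 mRNA was expressed as fold induction versus control animals.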

The subject of series [9] is Rattus norvegicus. The series can be described thus: Induction of Nqo1 gene expression in rat hepatic microsomes at 30 to 300 mg/kg, po QD for 7 days. It is filed as organism-based, Liver. As to conditions: 168 h. The essentials: as §2
The subject of series [10] is Rattus norvegicus. Kind of series: Induction of Ephx1 gene expression in rat hepatic microsomes at 30 to 300 mg/kg, po QD for 7 days. It is filed as organism-based, Liver. As to conditions: 168 h. The procedure, abridged: as §2
Series [11] deals with Rattus norvegicus. Kind of series: Induction of CYP1A2 gene expression in po dosed rat hepatic microsomes administered po QD for 7 days. It is filed as ADME, organism-based, Liver. As to conditions: 168 h. The procedure, abridged: as §2
Series [12] deals with Rattus norvegicus. The series can be described thus: Induction of CYP1A1 gene expression in po dosed rat hepatic microsomes administered po QD for 7 days. As to conditions: 168 h. It is filed as ADME, organism-based, Liver. The essentials:
as §3

Series [13] relates to Rattus norvegicus. The series can be described thus: Induction of Nqo1 gene expression in po dosed rat hepatic microsomes administered po QD for 7 days. It is filed as organism-based, Liver. As to conditions: 168 h. The essentials:
as §2

In series [14] the test system is Rattus norvegicus. Kind of series: Induction of Ephx1 gene expression in po dosed rat hepatic microsomes administered po QD for 7 days. It is filed as organism-based, Liver. As to conditions: 168 h. The essentials:
as §2

Series [15] can be described thus: Oral bioavailability in CD rat at 3 mg/kg. As to conditions: in vivo. It is filed as ADME, organism-based. The essentials: (§4)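 Male CD rats cannulated in the femoral and jugular veins, n = 3, crossover design. Day 1: 1 h iv infusion at 1 mg/kg (0.2 mg/mL in ≤5% DMSO/≥95% 10% Kleptose in saline, 5 mL/kg/h). Day 2: oral gavage at 3 mg/kg (0.6 mg/mL in 1% methylcellulose, 5 mL/kg). Blood assayed by LC–MS/MS after acetonitrile precipitation.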

A short description of series [16]: Half life in CD rat at 1 mg/kg, iv. As to conditions: in vivo. It is filed as ADME, organism-based. The procedure, abridged: (§5)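 Male CD rats carried femoral vein (dosing) and jugular vein (sampling) cannulae and recovered at least 2 days. They received a 1 h iv infusion at 5 mL kg−1 h−1, target 1 mg/kg, at 0.2 mg/mL in DMSO/10% Kleptose in saline (≤5%:≥95%). pH was adjusted to 8.0 if needed and the solution filtered. Definitive studies used n = 3 in crossover; others used single animals.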

A short description of series [17]: Volume of distribution at steady state in CD rat at 1 mg/kg, iv. As to conditions: in vivo, read-out: Vdss. It is filed as ADME, organism-based. The essentials:
as §4

Series [18] in a line: Blood clearance in CD rat at 1 mg/kg, iv. It is filed as ADME, organism-based. The procedure, abridged: as §5
The nature of series [19]: Lipophilicity, log D of the compound at pH 7.4. It is filed as physicochemical. As to conditions: buffer.
Series [20] can be described thus: Dissociation constant, pKa of the compound. It is filed as physicochemical.
The subject of series [21] is CYP1A1. Kind of series: Induction of CYP1A1 mRNA expression in Sprague-Dawley rat hepatic microsomes at 25 mg/kg, po QD for 4 days relative to control. It is filed as ADME, organism-based, Liver. As to conditions: read-out: FC. The essentials:
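Male CD rats (226–325 g, n = 3) were dosed by oral gavage once daily for 4 days as a 1% w/v aqueous methylcellulose suspension (3–6 mg/mL, 5 mL/kg). At the end of the study, a left lateral liver lobe section was placed in RNALater and homogenised in TRIzol. RNA was purified, DNase-treated and converted to cDNA, and Cyp1a1 was read on low-density TaqMan arrays.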

Series [22] concerns CYP1A2. Kind of series: Induction of CYP1A2 mRNA expression in Sprague-Dawley rat hepatic microsomes at 25 mg/kg, po QD for 4 days relative to control. As to conditions: read-out: FC. It is filed as ADME, organism-based, Liver.
Series [23] is described as follows: Cmax in Sprague-Dawley rat at 25 mg/kg, po QD measured on day 1. It is filed as ADME, organism-based. Also noted: dose 25 mg/kg, route oral. As to conditions: in vivo. The procedure, abridged:
(§6)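 Male CD rats (226−325 g), n = 3, given the compound once daily by oral gavage for 4 days. Vehicle was 1% (w/v) methylcellulose aq suspension at 3−6 mg/mL, dosed at 5 mL/kg (target 15−30 mg/kg). Tail vein blood was taken on days 1 and 4 up to 24 h postdose. Blood was diluted 1:1 with water, extracted by acetonitrile protein precipitation and analysed by LC−MS/MS against calibration standards in diluted blood.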

Series [24] can be described thus: Cmax in Sprague-Dawley rat at 25 mg/kg, po QD measured on day 4. It is filed as ADME, organism-based. More on the design: dose 25 mg/kg, route oral. As to conditions: in vivo. The essentials: as §6
Series [25] is described as follows: AUC in Sprague-Dawley rat at 25 mg/kg, po QD measured on day 1. It is filed as ADME, organism-based. As to conditions: in vivo. The essentials: as §6
A short description of series [26]: AUC in Sprague-Dawley rat at 25 mg/kg, po QD measured on day 4. As to conditions: in vivo. It is filed as ADME, organism-based. The procedure, abridged: as §6
Series [27] deals with Rattus norvegicus. Kind of series: Dose normalized AUC in Sprague-Dawley rat at 25 mg/kg, po QD measured on day 1. It is filed as ADME, organism-based. As to conditions: in vivo. The procedure, abridged: as §6
Series [28] relates to Rattus norvegicus. Kind of series: Dose normalized AUC in Sprague-Dawley rat at 25 mg/kg, po QD measured on day 4. It is filed as ADME, organism-based. As to conditions: in vivo. The essentials:
as §6

The term bioavailability denotes the share of a dose that reaches the circulation, judged against a reference dose that is usually intravenous. Low values mean little systemic uptake, high ones much systemic uptake. By half-life is commonly meant the time in which the quantity being followed falls by half. Low readings indicate rapid decline, high ones slow decline. One may read the clearance as a measure of how efficiently the substance is removed, as volume per time. Lower therefore signals inefficient removal. The term logD denotes lipophilicity at a set pH, counting ionised and neutral species. Read a high logD as a more lipophilic compound. The pKa is the pH at which an ionisable group is half protonated. Lower therefore signals a group that gives up its proton readily. By Cmax is commonly meant the peak of the concentration-time curve. As a reminder, the AUC is concentration integrated over time. Lower therefore signals less exposure.

`CC(C)Oc1ccc(-c2nc(-c3cccc4c3OCCN(CCCC(=O)O)C4)no2)cc1Cl`: the fold induction at 10 min, 5 µM in series [1] came out at 1.1. For the same compound, the figures for the fold induction at 10 µM in series [2], in series [5] and in series [6] were 0.6, 3 and 5, respectively. Besides, the fold induction at 168 h was 8 in series [3], 75 in series [4] and 10000 in [8]. Besides, the Activity entry in [7] was “Toxic”; in [9] it was “Toxic”; in series [10] it was “Toxic”; in [11] it was “Dose-dependent effect”; in series [12], “Dose-dependent effect”; in [13], “Dose-dependent effect”. Also, in series [14], the Activity result is reported as “Dose-dependent effect”.
With `CC(C)Oc1ccc(-c2nc(-c3ccc4c(c3)CCN(CCCC(=O)O)CC4)no2)cc1C#N`, the fold induction at 168 h in series [3] worked out at 2; in series [4], 210; in [8] it was 10000. The fold induction at 10 µM was determined as 2 in series [5] and 3 in series [6]. Also, the Activity entry in [7] was “Toxic”; in series [9] it was “Toxic”; in [10], “Toxic”; in series [11], “Dose-dependent effect”; in [12] it was “Dose-dependent effect”; in [13], “Dose-dependent effect”. In addition, the Activity entry in series [14] is “Dose-dependent effect”.
As to `Cc1c(-c2noc(-c3ccc(OC(C)C)c(C#N)c3)n2)ccc2c1OCCN(C(CO)CO)C2`, the bioavailability in series [15] came out at 69%. The compound further had a half-life in series [16] of 1 h. In addition, the Vd in series [17] came out at 4 L/kg. Also, the clearance in series [18] was 54 mL/min/kg. The compound further yielded a log distribution coefficient (logD) in series [19] of 2.86. The pKa in [20] came out at 6.3. Moreover, the results for the fold induction at 96 h in [21] and in series [22] were 40 and 2, respectively. The Cmax in series [23] amounted to 870 ng/mL; in series [24], 1140 ng/mL. The results for the AUC in series [25] and in [26] were 8840 ng·h/mL and 12600 ng·h/mL, respectively. The AUC/dose in series [27] turned out to be 22 kg·min/L; in [28], 30 kg·min/L.
